Source: ChEMBL document CHEMBL5385938 (J Med Chem, 2024)
Activity calls are given as the source filed them. The rule behind the calls is not given here.

Key:
SK-BR-3 = assay: Cytotoxicity against human SK-BR-3 cells harboring wildtype PI3Kalpha assessed as reduction in cell viability incubated for 72 hrs by CellTiter-Glo 2.0 luminescent cell viability assay; format: functional, cell-based; conditions: SK-BR-3, 72 h
[1] = Selectivity ratio of IC50 for cytotoxicity against human SK-BR-3 cells harboring wild type PI3Kalpha to IC50 for cytotoxicity against human T47D cells harboring PI3Kalpha H1047R mutant; format: functional
T47D = assay: Cytotoxicity against human T47D cells harboring PI3Kalpha H1047R mutant assessed as reduction in cell viability incubated for 72 hrs by CellTiter-Glo 2.0 luminescent cell viability assay; format: functional, cell-based
[2] = Metabolic stability in pooled human hepatocytes assessed as intrinsic clearance; format: ADME, Liver, Hepatocyte; conditions: read-out: CLH
[3] = target: T1, Phosphatidylinositol 4,5-bisphosphate 3-kinase catalytic subunit alpha isoform (Homo sapiens, UniProt P42336, H1047R)
Homo sapiens = species on record: Homo sapiens; assay: Selectivity ratio of IC50 for inhibition of recombinant N-terminal 6-His tagged full length human wildtype PI3Kalpha to IC50 for inhibition of recombinant N-terminal 6-His tagged full length human PI3Kalpha H1047R mutant
[4] = target: T1, Phosphatidylinositol 4,5-bisphosphate 3-kinase catalytic subunit alpha isoform; assay: Inhibition of recombinant N-terminal 6-His tagged full length human PI3Kalpha H1047R mutant using PIP2diC8 and PIP2:PS as substrate incubated for 1 hrs in presence of ATP by fluorescence based plate reader analysis
[5] = Volume of distribution at steady state in Sprague-Dawley rat at 100 mg/kg, po or 3 mg/kg, iv measured upto 24 hrs; format: ADME, organism-based; conditions: in vivo
[6] = Volume of distribution at steady state in Beagle dog at 10 mg/kg, po or 2 mg/kg, iv measured upto 24 hrs; format: ADME, organism-based, Canis lupus familiaris; conditions: in vivo
Mus musculus = assay: In vivo inhibition of AKT phosphorylation in NOD.CB17-Prkdcscid/NCrCr mouse xenografted with ER-/HER+ human HCC1954 cells harboring PI3Kalpha H1047R mutant at 100 to 300 mg/kg, po measured upto 8 hrs by immunoblotting analysis; format: functional, organism-based; conditions: dose 100-300 mg/kg
[7] = Half-life in Sprague-Dawley rat at 3 mg/kg, iv measured upto 24 hrs; format: ADME, organism-based; conditions: in vivo
[8] = In vivo inhibition of AKT phosphorylation in NOD.CB17-Prkdcscid/NCrCr mouse xenografted with ER-/HER+ human HCC1954 cells harboring PI3Kalpha H1047R mutant at 120 mg/kg, ip administered as single dose and measured after 8 hrs by immunoblotting analysis relative to control; format: functional
Summary of the method: (§1)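 HCC1954 tumor-bearing mice received a single IP dose of 60 or 120 mg/kg. Tumor pAKT modulation was measured at 1 h and 8 h post dose, relative to control.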

[9] = target: T1, Phosphatidylinositol 4,5-bisphosphate 3-kinase catalytic subunit alpha isoform; assay: Inhibition of PI3Kalpha H1047R mutant (unknown origin) using PI(4,5)P2:PS as substrate incubated in presence of ATP by ADP-Glo assay
[10] = Half-life in CD-1 mouse at 3 mg/kg, iv measured upto 24 hrs; format: ADME, organism-based; conditions: in vivo
[11] = Oral bioavailability in Sprague-Dawley rat at 100 mg/kg measured upto 24 hrs; format: ADME, organism-based; conditions: in vivo
[12] = Oral bioavailability in CD-1 mouse at 100 mg/kg measured upto 24 hrs; format: ADME, organism-based; conditions: in vivo
HCC1954 [13] = assay: Antitumor activity against ER-/HER2+ human HCC1954 cells harboring endogenous PI3Kalpha H1047R mutant xenografted in NOD.CB17-Prkdcscid/NCrCr mouse assessed as tumor regression at 80 mg/kg, ip administered twice daily for 14 days relative to control; format: functional; conditions: time 14 day
Summary of the method: (§2)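 HCC1954 xenograft mice (ER-/HER2+ breast line, endogenous PI3Kα H1047R) were dosed IP for 14 days, at 100 mg/kg qd or 80 mg/kg b.i.d. Read-out was tumor growth inhibition or regression (%).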

[14] = Half-life in Beagle dog at 2 mg/kg, iv measured upto 24 hrs; format: ADME, organism-based, Canis lupus familiaris; conditions: in vivo
HCC1954 [15] = assay: Antitumor activity against ER-/HER2+ human HCC1954 cells harboring endogenous PI3Kalpha H1047R mutant xenografted in NOD.CB17-Prkdcscid/NCrCr mouse assessed as tumor growth inhibition at 100 mg/kg, ip administered once a day for 14 days relative to control; format: functional; conditions: HCC1954, 336 h, time 14 day, read-out: TGI; summary of the method: as §2
[16] = Drug uptake in NOD.CB17-Prkdcscid/NCrCr mouse xenografted with ER-/HER+ human HCC1954 cells harboring PI3Kalpha H1047R mutant at 60 to 120 mg/kg, ip administered as single dose and measured upto 8 hrs; format: ADME, organism-based; conditions: in vivo, dose 60-120 mg/kg
[17] = Volume of distribution at steady state in CD-1 mouse at 100 mg/kg, po or 3 mg/kg, iv measured upto 24 hrs; format: ADME, organism-based; conditions: in vivo
[18] = Oral bioavailability in Beagle dog at 10 mg/kg measured upto 24 hrs; format: ADME, organism-based, Canis lupus familiaris; conditions: in vivo
[19] = In vivo inhibition of AKT phosphorylation in NOD.CB17-Prkdcscid/NCrCr mouse xenografted with ER-/HER+ human HCC1954 cells harboring PI3Kalpha H1047R mutant at 60 mg/kg, ip administered as single dose and measured after 8 hrs by immunoblotting analysis relative to control; format: functional; summary of the method: as §1

T1 sequence (P42336 whole entry H1047R, canonical isoform): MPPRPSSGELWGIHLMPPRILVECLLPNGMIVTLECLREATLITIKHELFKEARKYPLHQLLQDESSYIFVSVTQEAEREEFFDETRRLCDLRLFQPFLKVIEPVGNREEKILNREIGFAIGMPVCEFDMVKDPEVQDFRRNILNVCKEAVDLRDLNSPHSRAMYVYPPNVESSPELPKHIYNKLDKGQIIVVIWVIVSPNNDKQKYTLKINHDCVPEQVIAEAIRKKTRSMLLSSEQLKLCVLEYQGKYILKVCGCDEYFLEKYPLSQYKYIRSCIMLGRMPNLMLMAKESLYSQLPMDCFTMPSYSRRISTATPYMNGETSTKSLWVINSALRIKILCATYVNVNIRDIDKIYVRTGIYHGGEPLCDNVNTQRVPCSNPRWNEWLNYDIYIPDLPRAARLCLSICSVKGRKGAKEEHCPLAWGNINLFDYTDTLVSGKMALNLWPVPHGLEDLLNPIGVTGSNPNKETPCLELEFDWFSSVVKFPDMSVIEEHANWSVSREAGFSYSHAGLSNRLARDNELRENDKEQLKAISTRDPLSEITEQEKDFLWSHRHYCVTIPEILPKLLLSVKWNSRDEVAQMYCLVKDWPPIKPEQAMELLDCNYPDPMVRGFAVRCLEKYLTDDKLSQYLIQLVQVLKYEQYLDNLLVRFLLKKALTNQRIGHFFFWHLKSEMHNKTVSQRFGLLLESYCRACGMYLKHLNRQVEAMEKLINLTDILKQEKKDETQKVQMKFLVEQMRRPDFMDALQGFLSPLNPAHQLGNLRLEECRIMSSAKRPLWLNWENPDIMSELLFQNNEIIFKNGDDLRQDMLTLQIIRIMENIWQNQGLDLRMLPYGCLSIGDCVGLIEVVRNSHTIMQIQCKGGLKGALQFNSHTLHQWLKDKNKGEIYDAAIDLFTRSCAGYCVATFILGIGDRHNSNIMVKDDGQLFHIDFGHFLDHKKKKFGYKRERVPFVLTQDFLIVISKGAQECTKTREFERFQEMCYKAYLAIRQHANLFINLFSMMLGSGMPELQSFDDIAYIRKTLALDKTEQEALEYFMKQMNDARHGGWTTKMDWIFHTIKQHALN

SMILES | CLint scaled [2] | IC50 (SK-BR-3) | IC50 (T47D) | further results
Cc1cc(C(C)Nc2ccccc2C(=O)O)c2nc(N3CCC(C)(C)CC3)n(C)c(=O)c2c1 (centres undefined) |  | > 10000 nM | 6240 nM | Ratio IC50 [1]: 2
Cc1cc([C@@H](C)Nc2nccnc2C(=O)O)c2nc(N3CCC(F)(F)CC3)c(C#N)c(=O)n2c1 |  |  | 3720 nM | 
Cc1cc(C(C)Nc2ccccc2C(=O)O)c2nc(N3CCCCC3)ncc2c1 (centres undefined) |  | > 10000 nM | > 10000 nM | 
Cc1cc([C@@H](C)Nc2ccc(Cl)cc2C(=O)O)c2nc(N3CCC(F)(F)CC3)c(C#N)c(=O)n2c1 |  |  | 627 nM | 
Cc1ccccc1C1NC(=O)c2cc(NC3COC3)cc(NC(=O)c3csc4ccccc34)c21 (centres undefined) |  |  |  | IC50 [3]: ≤ 100 nM
Cc1cc([C@@H](C)Nc2ccccc2C(=O)O)c2nc(N3CC4CC(C3)C4(F)F)c(C#N)c(=O)n2c1 | 39 mL/min/kg | > 10000 nM | 71 nM | 
Cc1cc([C@@H](C)Nc2ccccc2C(=O)O)c2oc(N3CCCCC3)cc(=O)c2c1 |  |  |  | Ratio IC50 (Homo sapiens): 13.5; IC50 [4]: < 500 nM
Cc1cc([C@@H](C)Nc2ccccc2C(=O)O)c2nc(C3CCC(F)(F)CC3)c(C#N)c(=O)n2c1 | 12 mL/min/kg | > 10000 nM | 246 nM | 
Cc1cc([C@@H](C)Nc2ccccc2C(=O)O)c2nc(N3CCCCC3)cc(=O)n2c1 | 181 mL/min/kg | > 10000 nM | 1110 nM | IC50 [9]: 411 nM; Ratio IC50 [1]: 9
Cc1cc([C@@H](C)Nc2cscc2C(=O)O)c2nc(N3CCC(F)(F)CC3)c(C#N)c(=O)n2c1 |  |  | 183 nM | 
Cc1cc([C@@H](C)Nc2cccc(F)c2C(=O)O)c2nc(N3CCC(F)(F)CC3)c(C#N)c(=O)n2c1 |  |  | 566 nM | 
Cc1cc([C@@H](C)Nc2ccc(Cl)nc2C(=O)O)c2nc(N3CCC(F)(F)CC3)c(C#N)c(=O)n2c1 |  |  | 304 nM | 
Cc1cc([C@@H](C)Nc2ccccc2C(=O)O)c2oc(N3CCC(C)(C)CC3)c(C)c(=O)c2c1 |  | 9080 nM | 160 nM | Ratio IC50 [1]: 57

More lines, main results first:

CLint scaled [2] | SMILES | IC50 (SK-BR-3) | IC50 (T47D) | further results
24 mL/min/kg | Cc1cc([C@@H](C)Nc2ccccc2C(=O)O)c2nc(N3CC(F)(F)C3)c(C#N)c(=O)n2c1 | > 10000 nM | 56 nM | 
76 mL/min/kg | Cc1cc([C@@H](C)Nc2ccccc2C(=O)O)c2nc(N3CCC(C)(C)CC3)c(C#N)c(=O)n2c1 | > 10000 nM | 151 nM | 
118 mL/min/kg | Cc1cc([C@@H](C)Nc2ccccc2C(=O)O)c2nc(N3CC4(C3)CC(F)(F)C4)c(C#N)c(=O)n2c1 | > 10000 nM | > 10000 nM | 
29 mL/min/kg | Cc1cc([C@@H](C)Nc2ccccc2C(=O)O)c2nc(N3CCC(F)(F)CC3)c(C#N)c(=O)n2c1 | 8970 nM | 48 nM | Vdss [5]: 4.8 L/kg; Vdss [6]: 1.5 L/kg; inhibition (Mus musculus): inactive; t1/2 [7]: 3.5 h; inhibition in vivo at 120 mg/kg [8]: 81%; IC50 [9]: 73 nM; t1/2 [10]: 2 h; F [11]: 57%; F [12]: 48%; Activity (HCC1954 [13]): -34%; t1/2 [14]: 0.7 h; inhibition in vivo at 100 mg/kg (HCC1954 [15]): 88%; Drug uptake [16]: Active; Vdss [17]: 13.6 L/kg; F [18]: 7%; inhibition in vivo at 60 mg/kg [19]: 42%
5 mL/min/kg | Cc1cc([C@@H](C)Nc2ccccc2C(=O)O)c2nc(N3CCS(=O)(=O)CC3)c(C#N)c(=O)n2c1 | > 10000 nM | > 10000 nM | 
862 mL/min/kg | Cc1cc([C@@H](C)Nc2ccccc2C(=O)O)c2nc(N3CCCCC3)c(F)c(=O)n2c1 |  |  | 
79 mL/min/kg | Cc1cc([C@@H](C)Nc2ccccc2C(=O)O)c2nc(N3CCCCC3)c(C#N)c(=O)n2c1 | 9940 nM | 86 nM | 
340 mL/min/kg | Cc1cc([C@@H](C)Nc2ccccc2C(=O)O)c2nc(N3CCCCC3)c(C)c(=O)n2c1 | > 10000 nM | 120 nM | Ratio IC50 [1]: 83
78 mL/min/kg | Cc1cc([C@@H](C)Nc2ccccc2C(=O)O)c2nc(N3CCCC3)c(C#N)c(=O)n2c1 | > 10000 nM | 135 nM | 
